From ChEMBL document CHEMBL2021852 (ACS Med Chem Lett, 2011)
Values belong to the molecule of their own block, whether it stands above or below them. Active and inactive are the calls of the source. No cut-off for these calls is given here.

Experiments:
[1] = target: T1, Cathepsin E (Homo sapiens) (UniProt P14091); assay: Inhibition of human recombinant cathepsin E using Mca-GKPILFFRLK(Dnp)-D-Arg-NH2 as substrate at 10 uM incubated for 10 mins prior to substrate addition measured for 1 hr by FRET analysis
T1 sequence (whole entry): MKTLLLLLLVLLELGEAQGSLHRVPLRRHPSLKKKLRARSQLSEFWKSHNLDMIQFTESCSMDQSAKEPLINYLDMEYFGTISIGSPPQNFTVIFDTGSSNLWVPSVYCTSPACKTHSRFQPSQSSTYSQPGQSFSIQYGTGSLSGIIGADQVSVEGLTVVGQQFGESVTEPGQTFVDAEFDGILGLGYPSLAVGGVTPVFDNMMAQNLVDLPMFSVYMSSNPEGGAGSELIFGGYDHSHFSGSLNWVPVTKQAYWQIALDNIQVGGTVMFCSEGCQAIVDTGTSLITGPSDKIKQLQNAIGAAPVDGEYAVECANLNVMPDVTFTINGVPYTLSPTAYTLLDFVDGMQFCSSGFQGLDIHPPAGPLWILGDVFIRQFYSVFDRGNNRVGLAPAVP

[2] = target: Cathepsin D (Homo sapiens) (UniProt P07339); assay: Inhibition of human cathepsin D using Mca-GKPILFFRLK(Dnp)-D-Arg-NH2 as substrate at 10 uM incubated for 10 mins prior to substrate addition measured for 1 hr by FRET analysis
Sequence of Cathepsin D (Homo sapiens) (P07339 65-162 limits assumed): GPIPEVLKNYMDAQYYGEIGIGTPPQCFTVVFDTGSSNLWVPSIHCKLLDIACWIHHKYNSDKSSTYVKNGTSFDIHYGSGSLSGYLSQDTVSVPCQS
Sequence of Cathepsin D (Homo sapiens) (P07339 169-412 limits assumed): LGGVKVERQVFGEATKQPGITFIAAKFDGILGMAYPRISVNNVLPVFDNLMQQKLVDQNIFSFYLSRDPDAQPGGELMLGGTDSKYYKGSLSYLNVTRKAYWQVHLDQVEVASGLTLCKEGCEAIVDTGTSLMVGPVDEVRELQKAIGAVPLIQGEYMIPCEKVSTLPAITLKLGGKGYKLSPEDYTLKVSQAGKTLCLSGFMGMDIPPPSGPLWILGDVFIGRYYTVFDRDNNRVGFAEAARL

[3] = target: Beta-secretase 1 (Homo sapiens) (UniProt P56817); assay: Inhibition of BACE using SEVNLDAEFK(Dnp)NH2 as substrate at 10 uM incubated for 10 mins prior to substrate addition measured for 1 hr by FRET analysis
Sequence of Beta-secretase 1 (Homo sapiens) (P56817 whole entry): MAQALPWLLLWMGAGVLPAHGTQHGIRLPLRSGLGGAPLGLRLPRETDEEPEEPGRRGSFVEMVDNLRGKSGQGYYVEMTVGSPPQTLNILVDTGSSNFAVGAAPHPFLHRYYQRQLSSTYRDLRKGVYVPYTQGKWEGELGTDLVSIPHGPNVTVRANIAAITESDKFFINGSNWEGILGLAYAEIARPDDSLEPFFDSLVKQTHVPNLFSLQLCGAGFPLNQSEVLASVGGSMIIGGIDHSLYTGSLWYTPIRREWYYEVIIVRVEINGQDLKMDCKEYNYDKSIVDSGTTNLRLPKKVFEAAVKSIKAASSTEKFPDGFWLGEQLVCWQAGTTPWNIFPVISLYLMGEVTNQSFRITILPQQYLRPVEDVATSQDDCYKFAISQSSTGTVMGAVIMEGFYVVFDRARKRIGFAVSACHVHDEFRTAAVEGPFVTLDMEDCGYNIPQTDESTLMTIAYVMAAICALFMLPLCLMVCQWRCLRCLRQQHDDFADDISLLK

[4] = test system: Rattus norvegicus; assay: Antihypertensive activity in double transgenic rat expressing human renin assessed as reduction in mean arterial blood pressure at 10 mg/kg, po after 24 hrs; type: functional, organism-based; design: dose 10 mg/kg; conditions: Artery
Outline: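 Double transgenic rats expressing human renin and angiotensinogen, with severe hypertension dependent on human renin, received 10 mg/kg orally. Mean arterial pressure was followed over time, including at t = 24 h.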

[5] = target: Cytochrome P450 3A4 (Homo sapiens, UniProt P08684); assay: Inhibition of CYP3A4 using testosterone as substrate in human liver microsome for 20 mins by HPLC analysis; type: ADME, microsomes
Sequence of Cytochrome P450 3A4 (P08684 whole entry): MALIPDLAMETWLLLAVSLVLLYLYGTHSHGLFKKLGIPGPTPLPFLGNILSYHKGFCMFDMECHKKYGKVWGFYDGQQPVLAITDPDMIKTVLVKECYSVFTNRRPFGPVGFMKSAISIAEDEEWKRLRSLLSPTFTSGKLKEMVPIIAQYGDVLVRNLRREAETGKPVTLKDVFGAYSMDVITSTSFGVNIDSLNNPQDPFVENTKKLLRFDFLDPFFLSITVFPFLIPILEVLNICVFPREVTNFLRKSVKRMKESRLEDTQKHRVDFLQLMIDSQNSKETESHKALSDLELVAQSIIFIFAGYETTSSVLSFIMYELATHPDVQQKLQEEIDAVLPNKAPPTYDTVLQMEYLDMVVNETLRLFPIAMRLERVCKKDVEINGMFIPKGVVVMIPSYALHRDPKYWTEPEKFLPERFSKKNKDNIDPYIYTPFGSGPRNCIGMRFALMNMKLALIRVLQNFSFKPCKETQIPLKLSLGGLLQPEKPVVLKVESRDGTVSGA
Outline: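 CYP3A4 inhibition measured in human liver microsomes; IC50 is the average of at least two replicates.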

[6] = AUC (0 to t) in rat at 8 mg/kg, po; type: ADME, organism-based; design: dose 8 mg/kg, route oral; conditions: plasma
Outline: (§1)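 Compounds were dosed as fumarate salts in separate intravenous and oral arms. Oral AUC(0–t), IV half-life, IV clearance, Vss and oral bioavailability (F) were derived from the plasma levels.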

[7] = AUC (0 to t) in cynomolgus monkey at 1 mg/kg, po; type: ADME, organism-based, Macaca fascicularis; design: dose 1 mg/kg, route oral; conditions: plasma; outline: as §1
[8] = Half life in rat at 1.6 mg/kg, iv; type: ADME, organism-based; design: dose 1.6 mg/kg, route intravenous; conditions: in vivo; outline: as §1
[9] = Half life in cynomolgus monkey at 1 mg/kg, iv; type: ADME, organism-based, Macaca fascicularis; design: dose 1 mg/kg, route intravenous; conditions: in vivo; outline: as §1
[10] = Clearance in rat at 1.6 mg/kg, iv; type: ADME, organism-based; design: dose 1.6 mg/kg, route intravenous; conditions: in vivo; outline: as §1
[11] = Volume of distribution at steady state in rat at 1.6 mg/kg, iv and 8 mg/kg, po; type: ADME, organism-based; conditions: in vivo, read-out: Vdss; outline: as §1
[12] = Volume of distribution at steady state in cynomolgus monkey at 1 mg/kg, iv and 1 mg/kg, po; type: ADME, organism-based, Macaca fascicularis; conditions: in vivo, read-out: Vdss; outline: as §1
[13] = Oral bioavailability in rat at 8 mg/kg; type: ADME, organism-based; conditions: in vivo
Outline: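 Rats given compound as the fumarate salt, intravenously and by mouth in separate arms. Oral AUC(0–t), IV half-life, IV clearance, Vss and F were tabulated. The oral dose was 8.0 mg/kg, paired with an IV dose of 1.6 mg/kg.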

[14] = Oral bioavailability in cynomolgus monkey at 1 mg/kg; type: ADME, organism-based, Macaca fascicularis; conditions: in vivo; outline: as §1
[15] = AUC (0 to t) in rat at 10 mg/kg, po; type: ADME, organism-based; design: dose 10 mg/kg, route oral; conditions: plasma; outline: as §1
[16] = AUC (0 to t) in dog at 1 mg/kg, po; type: ADME, organism-based, Canis lupus familiaris; design: dose 1 mg/kg, route oral; conditions: plasma; outline: as §1
[17] = Half life in rat at 2 mg/kg, iv; type: ADME, organism-based; design: dose 2 mg/kg, route intravenous; conditions: in vivo; outline: as §1
[18] = Half life in dog at 1 mg/kg, iv; type: ADME, organism-based, Canis lupus familiaris; design: dose 1 mg/kg, route intravenous; conditions: in vivo
[19] = Clearance in cynomolgus monkey at 1 mg/kg, iv; type: ADME, organism-based, Macaca fascicularis; design: dose 1 mg/kg, route intravenous; conditions: in vivo; outline: as §1
[20] = Clearance in dog at 1 mg/kg, iv; type: ADME, organism-based, Canis lupus familiaris; design: dose 1 mg/kg, route intravenous; conditions: in vivo
[21] = Oral bioavailability in cynomolgus monkey at 2 mg/kg; type: ADME, organism-based, Macaca fascicularis; conditions: in vivo; outline: as §1
[22] = Oral bioavailability in dog at 1 mg/kg; type: ADME, organism-based, Canis lupus familiaris; conditions: in vivo; outline: as §1
[23] = target: T2, Renin (Homo sapiens, UniProt P00797); assay: Inhibition of human recombinant renin using DABCYL-gamma-Abu-Ile-His-Pro-Phe-His-Leu-Val-Ile-His-Thr-EDANS as substrate for 60 mins by fluorimetry
T2 sequence (P00797 whole entry): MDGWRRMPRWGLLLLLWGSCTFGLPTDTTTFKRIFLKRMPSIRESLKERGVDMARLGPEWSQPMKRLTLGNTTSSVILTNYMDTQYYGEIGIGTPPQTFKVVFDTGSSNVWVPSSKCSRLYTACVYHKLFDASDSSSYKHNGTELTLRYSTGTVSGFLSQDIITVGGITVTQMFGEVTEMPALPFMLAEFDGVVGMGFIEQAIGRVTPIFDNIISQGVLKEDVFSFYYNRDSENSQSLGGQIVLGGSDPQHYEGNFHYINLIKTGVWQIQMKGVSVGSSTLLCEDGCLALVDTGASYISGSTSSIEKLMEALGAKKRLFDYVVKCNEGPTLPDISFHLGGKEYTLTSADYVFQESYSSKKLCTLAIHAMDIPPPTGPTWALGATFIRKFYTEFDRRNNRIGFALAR
Outline: (§2)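 Purified recombinant human renin measured in buffer; each value is the average of at least two replicates.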

[24] = target: T2, Renin; assay: Inhibition of human recombinant renin using H-Asp-Arg-Val-Tyr-Ile-His-Pro-Phe-His-Leu-Val-Ile-His-Asn-OH as substrate assessed as formation of angiotensin1 product after 2 hrs by competive radioimmunoassay; outline: as §2
[25] = target: T2, Renin; assay: Inhibition of renin in human plasma assessed as formation of angiotensin1 product after 90 mins by competitive radioimmunoassay
Outline: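 IC50 for renin inhibition determined in the presence of human plasma; each value is the average of at least two replicates.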

[26] = AUC (0 to t) in cynomolgus monkey at 2 mg/kg, po; type: ADME, organism-based, Macaca fascicularis; design: dose 2 mg/kg, route oral; conditions: plasma; outline: as §1
[27] = Half life in dog at 0.5 mg/kg, iv; type: ADME, organism-based, Canis lupus familiaris; design: dose 0.5 mg/kg, route intravenous; conditions: in vivo; outline: as §1
[28] = Clearance in rat at 2 mg/kg, iv; type: ADME, organism-based; design: dose 2 mg/kg, route intravenous; conditions: in vivo; outline: as §1
[29] = Clearance in dog at 0.5 mg/kg, iv; type: ADME, organism-based, Canis lupus familiaris; design: dose 0.5 mg/kg, route intravenous; conditions: in vivo; outline: as §1
[30] = Volume of distribution at steady state in rat at 2 mg/kg, iv and 10 mg/kg, po; type: ADME, organism-based; conditions: in vivo, read-out: Vdss; outline: as §1
[31] = Volume of distribution at steady state in cynomolgus monkey at 1 mg/kg, iv and 2 mg/kg, po; type: ADME, organism-based, Macaca fascicularis; conditions: in vivo, read-out: Vdss; outline: as §1
[32] = Volume of distribution at steady state in dog at 0.5 mg/kg, iv and 1 mg/kg, po; type: ADME, organism-based, Canis lupus familiaris; conditions: in vivo, read-out: Vdss; outline: as §1

Structure (SMILES): CNC[C@H](CC1CCCCC1)NC(=O)N1CCC[C@@H]([C@@H](OCCNC(=O)OC)c2cccc(Cl)c2)C1.O=C(O)/C=C/C(=O)O
AUC(0-t) [6]: 301 ng·h/mL
AUC(0-t) [7]: 130 ng·h/mL
half-life [8]: 16.2 h
half-life [9]: 23.3 h
clearance [10]: 36 mL/min/kg
Vd [11]: 19 L/kg
Vd [12]: 9.8 L/kg
bioavailability [13]: 9.4%
bioavailability [14]: 9.9%

Structure (SMILES): COCCCOc1cc(C[C@@H](C[C@H](N)[C@@H](O)C[C@H](C(=O)NCC(C)(C)C(N)=O)C(C)C)C(C)C)ccc1OC.COCCCOc1cc(C[C@@H](C[C@H](N)[C@@H](O)C[C@H](C(=O)NCC(C)(C)C(N)=O)C(C)C)C(C)C)ccc1OC.O=C(O)/C=C/C(=O)O [ALISKIREN FUMARATE]
AUC(0-t) [15]: 21 ng·h/mL
AUC(0-t) [16]: 149 ng·h/mL
half-life [17]: 39.6 h
half-life [9]: 14.7 h
half-life [18]: 16.3 h
clearance [19]: 2.5 mL/min/kg
clearance [20]: 11 mL/min/kg
bioavailability [21]: 1.4%
bioavailability [22]: 11%

Structure (SMILES): CNC[C@H](C[C@H]1CCCOC1)NC(=O)N1CCC[C@@H]([C@@H](OCCNC(=O)OC)c2cccc(Cl)c2)C1
IC50 [23]: 0.56 nM
IC50 [24]: 0.42 nM
IC50 [25]: 0.48 nM
IC50 [5]: 28000 nM

Structure (SMILES): COCCCC[C@@](O)(c1cccc(Cl)c1F)[C@@H]1CCCN(C(=O)NC[C@@H](N)CC2CCCCC2)C1
IC50 [23]: 2.2 nM
IC50 [24]: 0.27 nM
IC50 [25]: 69 nM
IC50 [5]: 2910 nM

Structure (SMILES): CN[C@H](CNC(=O)N1CCC[C@@H]([C@@H](OCCNC(=O)OC)c2cccc(Cl)c2)C1)C[C@H]1CCCOC1.O=C(O)/C=C/C(=O)O
AUC(0-t) [26]: 404 ng·h/mL
AUC(0-t) [16]: 484 ng·h/mL
half-life [17]: 7.3 h
half-life [9]: 12.3 h
half-life [27]: 9.9 h
clearance [28]: 128 mL/min/kg
clearance [19]: 29.6 mL/min/kg
clearance [29]: 12.9 mL/min/kg
Vd [30]: 38 L/kg
Vd [31]: 4.7 L/kg
Vd [32]: 4 L/kg
bioavailability [21]: 18%
bioavailability [22]: 41%

More lines, main results first:

inhibition [1]: < 10%
inhibition [2]: < 10%
inhibition [3]: < 10%
Structure (SMILES): CN[C@H](CNC(=O)N1CCC[C@@H]([C@@H](OCCNC(=O)OC)c2cccc(Cl)c2)C1)C[C@H]1CCCOC1
Activity [4]: Active

IC50 [5]: 4600 nM
Structure (SMILES): CNC[C@H](CC1CCCCC1)NC(=O)N1CCC[C@@H]([C@@H](OCCNC(=O)OC)c2cccc(Cl)c2)C1
